Tests used:
[1] = Cytotoxicity against HEL cells; assay type: cell-based; conditions: human
Sindbis virus = test: Antiviral activity against Sindbis virus in Vero cells; assay type: functional, organism-based
Coxsackievirus B4 = test: Antiviral activity against Coxsackie B4 virus in HeLa cells; assay type: functional, organism-based; conditions: Enterovirus B
[2] = tested on: Mammalian orthoreovirus 1; test: Antiviral activity against reovirus 1 in Vero cells; assay type: functional, organism-based; conditions: Mammalian orthoreovirus 1, Vero
Human respirovirus 3 = test: Antiviral activity against para influenza 3 virus in Vero cells; assay type: functional, organism-based; conditions: Human respirovirus 3, Vero
Punta Toro virus = test: Antiviral activity against Punta Toro virus in Vero cells; assay type: functional, organism-based
[3] = Cytotoxicity against HeLa cells; assay type: cell-based; conditions: human
Human alphaherpesvirus 1 [4] = test: (§1) Antiviral activity against HSV1 KOS in HEL cells; assay type: functional, organism-based; conditions: Human alphaherpesvirus 1, KOS
Human alphaherpesvirus 1 [5] = test: as §1; assay type: functional, organism-based; conditions: Human alphaherpesvirus 1, KOS; remark: listed apart in the source
[6] = Cytotoxicity against Vero cells; assay type: cell-based; conditions: chlorocebus sabaeus
[7] = tested on: Respiratory syncytial virus; test: Antiviral activity against RSV in HeLa cells; assay type: functional, organism-based; conditions: human respiratory syncytial virus
[8] = tested on: Vesicular stomatitis virus; test: Antiviral activity against vesicular somatitis virus in HEL cells; assay type: functional, organism-based
Vaccinia virus = test: Antiviral activity against vaccinia virus in HEL cells; assay type: functional, organism-based; conditions: Orthopoxvirus vaccinia
Human alphaherpesvirus 2 = test: Antiviral activity against HSV2 in HEL cells; assay type: functional, organism-based; conditions: Human alphaherpesvirus 2, HEL
[9] = Stability in pH 7.4 buffer at 37 degC after 72 hrs; assay type: physicochemical; conditions: pH 7.4, 72 h
Summary of the method: (§2)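 Compound at 0.1 mM final in buffer (pH 1.2, 5.2, 7.4, 8.1, 9.0 or 11.5) at 37 °C up to 72 h; aliquots frozen at -80 °C, analysed by reverse-phase HPLC (TEAB/acetonitrile gradient, 260 nm); "stable" = less than 5% decomposition after 72 h.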

Hepatitis C virus = test: Antiviral activity against HCV in Huh5-2 cells by subgenomic replicon assay; assay type: functional, organism-based, Hepacivirus hominis; conditions: Huh-5-2
Summary of the method: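 Huh-5-2 cells bearing HCV genotype 1b subgenomic replicon I389luc-ubi-neo/NS3-3'/5.1, seeded 7000 cells/well, adhered 24 h, then five 5-fold dilutions from 100 µM in medium lacking G418 for 72 h at 37 °C, 5% CO2. Interferon alfa 2a (500 IU) positive control. Firefly luciferase read as % of untreated cultures; EC50 calculated.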

[10] = Stability in pH 5.2 buffer at 37 degC after 72 hrs; assay type: physicochemical; conditions: pH 5.2, 72 h; summary of the method: as §2
[11] = Cytotoxicity against Huh5-2 cells; assay type: cell-based, Huh-5-2; conditions: human
Summary of the method: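 Parallel Huh-5-2 cultures (7000 cells/well) given five 5-fold compound dilutions from 100 µM without G418; proliferation measured 3 days after addition by MTS bioreduction to formazan, read in a plate reader.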

[12] = Cytotoxicity against MAGI-CCR5 cells; assay type: cell-based; conditions: human
Summary of the method: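 MAGI-CCR5 cells (10^4 cells/well) were exposed to 0-400 µM compound, 4 h before mock/HIV-1 spinoculation and then throughout a 2-day culture. CC50 is the concentration inhibiting cell proliferation by 50%.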

[13] = Stability in pH 11.5 buffer at 37 degC after 72 hrs; assay type: physicochemical; conditions: pH 11.5, 72 h; summary of the method: as §2
[14] = Stability in CEM-SS cell extracts; assay type: physicochemical, cell-based; conditions: human
Summary of the method: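 CEM-SS cells were washed in PBS, resuspended at 30 × 10^6 cells/mL in 10 mM Tris-HCl, 140 mM KCl (pH 7.4), sonicated and cleared at 10 000g. The supernatant (soluble protein 3 mg/mL) was spiked to a final 0.1 mM compound and incubated at 37 °C. Samples were drawn over time, frozen at -80 °C, and analysed by on-line cleaning reverse-phase HPLC (TEAB gradient, 260 nm). Half-life was calculated.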

[15] = Stability in RPMI-1640 medium; assay type: ADME
Summary of the method: (§3)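 Compound diluted to 0.1 mM final in RPMI 1640 or culture medium (RPMI 1640 + 10% heat-inactivated FCS), incubated 37 °C; aliquots frozen at -80 °C and analysed by on-line cleaning HPLC (C18, TEAB/acetonitrile gradient, 260 nm); half-lives calculated.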

[16] = Stability in pH 8.1 buffer at 37 degC after 72 hrs; assay type: physicochemical; conditions: pH 8.1, 72 h; summary of the method: as §2
[17] = Stability in pH 1.2 buffer at 37 degC after 72 hrs; assay type: physicochemical; conditions: pH 1.2, 72 h; summary of the method: as §2
[18] = Stability in culture medium (RPMI+FBS); assay type: physicochemical; conditions: bovine; summary of the method: as §3
[19] = tested on: Human immunodeficiency virus 1; test: Antiviral activity against HIV1 in MAGI-CCR5 cells; assay type: functional, organism-based; conditions: Human immunodeficiency virus 1, MAGI-CCR5
[20] = Stability in pH 9.0 buffer at 37 degC after 72 hrs; assay type: physicochemical; conditions: pH 9, 72 h; summary of the method: as §2

SMILES | CC50 [1] | EC50 (Sindbis virus) | EC50 (Coxsackievirus B4) | EC50 [2] | EC50 (Punta Toro virus) | CC50 [3] | EC50 (Human alphaherpesvirus 1 [4]) | EC50 (Human alphaherpesvirus 1 [5]) | CC50 [6] | EC50 [7] | EC50 [8] | EC50 (Vaccinia virus) | EC50 (Human alphaherpesvirus 2) | Stability [9] | Stability [10] | CC50 [12] | Stability [13] | half-life [15] | Stability [16] | EC50 [19] | other results
NC(=O)c1ncn([C@@H]2O[C@H](CO)[C@@H](O)[C@H]2O)n1 [RIBAVIRIN] | > 500 µM | > 500 µM | > 500 µM | 100 µM | 100 µM | > 500 µM | 300 µM | > 500 µM | > 500 µM | 12 µM | > 500 µM | 100 µM | > 500 µM |  |  |  |  |  |  |  | EC50 (Human respirovirus 3): 300 µM
BP(=O)(O)COCCn1cnc2c(N)ncnc21 | > 200 µM | > 200 µM | > 200 µM | > 200 µM | > 200 µM | > 200 µM | > 200 µM | > 200 µM | > 200 µM | > 200 µM |  |  | > 200 µM | Stable | Stable | > 400 µM | Stable | > 72 h | Stable | > 400 µM | EC50 (Hepatitis C virus): > 33 µM; CC50 [11]: > 200 µM; half-life [14]: 48 h; Stability [17]: Stable; half-life [18]: 5.3 h; Stability [20]: Stable
Cc1cn([C@H]2C[C@H](N=[N+]=[N-])[C@@H](CO)O2)c(=O)[nH]c1=O [ZIDOVUDINE] |  |  |  |  |  |  |  |  |  |  |  |  |  |  |  | > 400 µM |  |  |  | 0.025 µM | 
Nc1ncnc2c1ncn2CCOC[PH](=O)O | > 200 µM | > 200 µM | > 200 µM | > 200 µM | > 200 µM | > 200 µM | > 200 µM | 120 µM | > 200 µM | > 200 µM | > 200 µM | > 200 µM | 120 µM | Stable | Stable | > 400 µM | Stable | > 72 h | Stable | > 400 µM | EC50 (Hepatitis C virus): > 33 µM; CC50 [11]: > 200 µM; half-life [14]: > 72 h; EC50 (Human respirovirus 3): > 200 µM; Stability [17]: Stable; half-life [18]: > 72 h; Stability [20]: Stable
Nc1nc2c(ncn2COCCO)c(=O)[nH]1 [ACYCLOVIR] | > 500 µM |  |  |  |  |  | 0.48 µM | 12 µM |  |  | > 500 µM | 300 µM | 0.48 µM |  |  |  |  |  |  |  | 
C[C@H](Cn1cnc2c(N)ncnc21)OCP(=O)(O)O [TENOFOVIR ANHYDROUS] |  |  |  |  |  |  |  |  |  |  |  |  |  | Stable | Stable | > 400 µM | Stable | > 72 h | Stable | 0.35 µM | half-life [14]: > 72 h; Stability [17]: Stable; half-life [18]: > 72 h; Stability [20]: Stable
Cc1cn([C@H]2C=C[C@@H](CO)O2)c(=O)[nH]c1=O [STAVUDINE] |  |  |  |  |  |  |  |  |  |  |  |  |  |  |  | > 400 µM |  |  |  | 0.062 µM | 
Nc1nc2c(ncn2COC(CO)CO)c(=O)[nH]1 [GANCICLOVIR] | > 100 µM |  |  |  |  |  | 0.019 µM | 0.48 µM |  |  | > 100 µM | > 100 µM | 0.032 µM |  |  |  |  |  |  |  | 
C[C@H](Cn1cnc2c(N)ncnc21)OC[PH](=O)O | > 200 µM | > 200 µM | > 200 µM | > 200 µM | > 200 µM | > 200 µM | > 200 µM | > 200 µM | > 200 µM | > 200 µM | > 200 µM | > 200 µM | > 200 µM | Stable | Stable | > 400 µM | Stable | > 72 h | Stable | > 400 µM | EC50 (Hepatitis C virus): > 33 µM; CC50 [11]: > 200 µM; EC50 (Human respirovirus 3): > 200 µM; Stability [17]: Stable; half-life [18]: > 72 h; Stability [20]: Stable
O=c1[nH]c(=O)n([C@H]2C[C@H](O)[C@@H](CO)O2)cc1/C=C/Br [BRIVUDINE] | > 500 µM | > 500 µM | > 500 µM | > 500 µM | > 500 µM | > 500 µM | 0.096 µM | 300 µM | > 500 µM | > 500 µM | > 500 µM | 2.4 µM | 300 µM |  |  |  |  |  |  |  | EC50 (Human respirovirus 3): > 500 µM
Nc1ncnc2c1ncn2C[C@H](O)CO [(S)-DHPA] |  | > 500 µM | > 500 µM | > 500 µM | > 500 µM | > 500 µM |  |  | > 500 µM | > 500 µM |  |  |  |  |  |  |  |  |  |  | EC50 (Human respirovirus 3): > 500 µM
BP(=O)(O)CO[C@H](C)Cn1cnc2c(N)ncnc21 | > 200 µM | > 200 µM | > 200 µM | > 200 µM | > 200 µM | > 200 µM | > 200 µM | 120 µM | > 200 µM | > 200 µM |  |  | > 200 µM | Stable | Stable | > 400 µM | Stable | > 72 h | Stable | > 400 µM | EC50 (Hepatitis C virus): > 33 µM; CC50 [11]: > 200 µM; half-life [14]: 24 h; Stability [17]: Stable; half-life [18]: 1.3 h; Stability [20]: Stable
Nc1ncnc2c1ncn2CCOCP(=O)(O)O [ADEFOVIR] |  |  |  |  |  |  |  |  |  |  |  |  |  | Stable | Stable | > 400 µM | Stable | > 72 h | Stable | 5.04 µM | half-life [14]: > 72 h; Stability [17]: Stable; half-life [18]: > 72 h; Stability [20]: Stable

Source: ChEMBL document CHEMBL1138863, “Synthesis, in vitro antiviral evaluation, and stability studies of novel alpha-borano-nucleotide analogues of 9-[2-(phosphonomethoxy)ethyl]adenine and (R)-9-[2-(phosphonomethoxy)propyl]adenine” (J Med Chem, 2006)
